ChEMBL document CHEMBL5055628, “Anticancer properties of indole derivatives as IsoCombretastatin A-4 analogues” (Eur J Med Chem, 2021)
Values belong to the compound of their own block, whether it stands above or below them. Activity calls are given as the source filed them. No cut-off for these calls is given here.

Columns and labels:
[1] = test system: HCT-116; test: Cytotoxicity against human HCT-116 cells assessed as inhibition of cell growth measured after 72 hrs by CellTiter-Glo reagent based luminescence assay; format: functional; conditions: HCT-116, 72 h
Procedure, shortened: (§1)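 Cells (HCT-116 in McCoy's 5A; U87-MG in DMEM 4.5 g/L glucose; all with 10% serum, 1% glutamine, 37 °C, 5% CO2) seeded at 3 × 10³/well, treated after 24 h with 10 final concentrations by serial dilution; vehicle controls. After 72 h, CellTiter-Glo luminescence; IC50 from four- or five-parameter logistic fit, triplicate, mean of three experiments.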

[2] = Drug metabolism in rat liver microsomes assessed as hydroxylated metabolite formation measured after 96 hrs by ESI-HRMS assay; format: ADME, Microsome
Procedure, shortened: (§2)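 Compound at 100 μM final incubated at 37 °C with rat or human liver microsomes (1 mg/mL protein, 10 mM buffer pH 7.4) plus NADPH-generating system (0.6 mM NADPNa4, 6.4 mM glucose-6-phosphate, 2 U/mL G6PDH). After 96 h, ethyl acetate extraction and HPLC-MS/MS (positive ESI, m/z 150–450, collision-induced dissociation) to identify metabolites.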

[3] = Inhibition of porcine brain tubulin polymerization incubated for 30 mins followed by cooling on ice for 10 mins and measured by UV spectrometer assay; format: tissue-based, Sus scrofa
Procedure, shortened: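 Porcine brain tubulin (Shelanski isolation) in 0.1 M MES, 1.5 mM GTP, 1 mM EGTA, 1 mM β-ME, 1 mM MgCl2, pH 6.7, diluted to 1.5 mg/mL; ligand or DMSO 30 min at 20 °C, 10 min on ice. Assembly by 450 nm turbidity on 4→37 °C shift, plateau minus baseline vs no-ligand control (100%); IC50 from mono-exponential fit of ligand:tubulin ratio, three independent experiments.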

[4] = Metabolic stability in rat liver microsomes assessed as half life measured after 96 hrs by HPLC-MS/MS analysis; format: ADME, Microsome
Procedure, shortened: (§3)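 Compound (100 μM final) incubated at 37 °C with rat or human liver microsomes (1 mg/mL protein, pH 7.4) and NADPH-generating system; triplicate aliquots at 0–144 h quenched with isoCA-4 internal standard and ethyl acetate, quantified by HPLC-MS/MS against calibration curves.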

[5] = Metabolic stability in human liver microsomes assessed as half life measured after 96 hrs by HPLC-MS/MS analysis; format: ADME, Microsome; procedure, shortened: as §3
[6] = Drug metabolism in human liver microsomes assessed as O-demethylated metabolite formation measured after 96 hrs by ESI-HRMS assay; format: ADME, Microsome
Procedure, shortened: (§4)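 Rat or human liver microsomes at 1 mg/mL final protein in 10 mM buffer, pH 7.4, prewarmed to 37 °C with an NADPH-generating system (0.6 mM NADP, 6.4 mM glucose-6-phosphate, 2 U/mL G6P dehydrogenase). Substrate 100 μM final; shaken at 37 °C. Triplicate aliquots taken at 0–96 h (up to 144 h), ethyl acetate quench with internal standard, then HPLC-MS/MS (positive ESI, m/z 150–450, CID).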

[7] = Drug metabolism in rat liver microsomes assessed as O-demethylated metabolite formation measured after 96 hrs by ESI-HRMS assay; format: ADME, Microsome; procedure, shortened: as §4
[8] = Drug metabolism in human liver microsomes assessed as hydroxylated metabolite formation measured after 96 hrs by ESI-HRMS assay; format: ADME, Microsome; procedure, shortened: as §2
[9] = test system: HT-1080; test: Cytotoxicity against human HT-1080 cells assessed as inhibition of cell growth measured after 72 hrs by CellTiter-Glo reagent based luminescence assay; format: functional; conditions: HT-1080, 72 h
[10] = test system: MDA-MB-231; test: Cytotoxicity against human MDA-MB-231 cells assessed as inhibition of cell growth measured after 72 hrs by CellTiter-Glo reagent based luminescence assay; format: functional; conditions: MDA-MB-231, 72 h
Procedure, shortened: (§5)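 Cells seeded at 3 × 10³/well and grown 24 h. A549, MDA-MB231, K562 and K562R (doxorubicin-resistant) were in RPMI 1640; MiaPaCa2 and HT29 in DMEM (4.5 g/L glucose); all media had 10% FCS and 1% glutamine, at 37 °C and 5% CO₂. Cells got 10 final concentrations by serial dilution, with vehicle controls, for 72 h. CellTiter-Glo luminescence was read after 15 min. Triplicate runs; IC50 from four- or five-parameter logistic fits.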

[11] = test system: K562; test: Cytotoxicity against human K562 cells assessed as inhibition of cell growth measured after 72 hrs by CellTiter-Glo reagent based luminescence assay; format: functional; conditions: K562, 72 h; procedure, shortened: as §5
[12] = test system: K-562R; test: Cytotoxicity against human K-562R cells assessed as inhibition of cell growth measured after 72 hrs by CellTiter-Glo reagent based luminescence assay; format: functional; procedure, shortened: as §5
[13] = test system: A549; test: Cytotoxicity against human A549 cells assessed as inhibition of cell growth measured after 72 hrs by CellTiter-Glo reagent based luminescence assay; format: functional; conditions: A549, 72 h; procedure, shortened: as §5
[14] = test system: HT-29; test: Cytotoxicity against human HT-29 cells assessed as inhibition of cell growth measured after 72 hrs by CellTiter-Glo reagent based luminescence assay; format: functional; conditions: HT-29, 72 h; procedure, shortened: as §5
[15] = test system: MIA PaCa-2; test: Cytotoxicity against human MIA PaCa-2 cells assessed as inhibition of cell growth measured after 72 hrs by CellTiter-Glo reagent based luminescence assay; format: functional; conditions: MIA PaCa-2, 72 h; procedure, shortened: as §5
[16] = test system: K562; test: Cell cycle arrest in human K562 cells assessed as accumulation of cells in G2/M phase at 0.5 nM measured after 24 hrs by PI staining based flowcytometry; format: functional
Procedure, shortened: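 Exponentially growing K562 cells exposed to compound (0.5 and 1 nM) or DMSO alone for 24 h. DNA content stained with propidium iodide and cell-cycle distribution read by flow cytometry.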

[17] = test system: K562; test: Induction of mitochondrial dysfunction in human K562 cells assessed as red aggregate formation at 0.5 nM measured after 48 hrs by JC-1 staining based flow cytometry (reference value: 98.3%); format: functional
[18] = test system: K562; test: Induction of mitochondrial dysfunction in human K562 cells assessed as red aggregate formation at 5 nM measured after 48 hrs by JC-1 staining based flow cytometry (reference value: 98.3%); format: functional
[19] = test system: K562; test: Induction of mitochondrial dysfunction in human K562 cells assessed as green monomer formation at 50 nM measured after 48 hrs by JC-1 staining based flow cytometry (reference value: 1.3%); format: functional
[20] = test system: K-562R; test: Anticlonogenic activity against imatinib-resistant human K-562R cells assessed as reduction of total surface of cell colonies at 0.01 to 10 nM measured after 10 days by MTT reagent based colony formation assay; format: functional; conditions: dose 0.01-10 nM, time 10.0 day
Procedure, shortened: (§6)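 10^3 K562 cells (RPMI 1640, 10% FBS) or imatinib-resistant K562IR cells (RPMI 1640 with 25 mM HEPES, 10% FCS; kept in 1 μM imatinib, washed three times before use) grown 10 days in semisolid methylcellulose medium with 10% FBS, with or without compound. Colonies stained with 1 mg/mL MTT and image-analysed; three independent experiments, mean ± SD, two-way ANOVA with Tukey test.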

[21] = test system: K562; test: Induction of mitochondrial dysfunction in human K562 cells assessed as red aggregate formation at 10 nM measured after 48 hrs by JC-1 staining based flow cytometry (reference value: 98.3%); format: functional
[22] = test system: U-87 MG; test: Cytotoxicity against human U-87 MG cells assessed as inhibition of cell growth measured after 72 hrs by CellTiter-Glo reagent based luminescence assay; format: functional, U-87MG ATCC; procedure, shortened: as §1
[23] = test system: K562; test: Induction of mitochondrial dysfunction in human K562 cells assessed as green monomer formation at 10 nM measured after 48 hrs by JC-1 staining based flow cytometry (reference value: 1.3%); format: functional
[24] = test system: K562; test: Anticlonogenic activity against human K562 cells assessed as reduction in total surface area of cell colonies at 0.05 to 10 nM measured after 10 days by MTT reagent based colony formation assay; format: functional; conditions: dose 0.05-10 nM, time 10.0 day; procedure, shortened: as §6
[25] = Drug metabolism in human liver microsomes assessed as N-demethylated metabolite formation measured after 96 hrs by ESI-HRMS assay; format: ADME, Microsome; procedure, shortened: as §2
[26] = test system: K-562R; test: Anticlonogenic activity against imatinib-resistant human K-562R cells assessed as reduction of average size of cell colonies at 0.01 to 10 nM measured after 10 days by MTT reagent based colony formation assay; format: functional; conditions: dose 0.01-10 nM, time 10.0 day; procedure, shortened: as §6
[27] = test system: K562; test: Induction of mitochondrial dysfunction in human K562 cells assessed as green monomer formation at 0.5 nM measured after 48 hrs by JC-1 staining based flow cytometry (reference value: 1.3%); format: functional
[28] = test system: K562; test: Induction of mitochondrial dysfunction in human K562 cells assessed as green monomer formation at 5 nM measured after 48 hrs by JC-1 staining based flow cytometry (reference value: 1.3%); format: functional
[29] = test system: K562; test: Induction of mitochondrial dysfunction in human K562 cells assessed as green monomer formation at 1 nM measured after 48 hrs by JC-1 staining based flow cytometry (reference value: 1.3%); format: functional
[30] = test system: K562; test: Induction of mitochondrial dysfunction in human K562 cells assessed as red aggregate formation at 50 nM measured after 48 hrs by JC-1 staining based flow cytometry (reference value: 98.3%); format: functional
[31] = test system: K562; test: Anticlonogenic activity against human K562 cells assessed as reduction in number of cell colonies at 0.05 to 10 nM measured after 10 days by MTT reagent based colony formation assay; format: functional; conditions: dose 0.05-10 nM, time 10.0 day; procedure, shortened: as §6
[32] = test system: K-562R; test: Anticlonogenic activity against imatinib-resistant human K-562R cells assessed as reduction in number of cell colonies at 0.01 to 10 nM measured after 10 days by MTT reagent based colony formation assay; format: functional; conditions: dose 0.01-10 nM, time 10.0 day; procedure, shortened: as §6
[33] = test system: K562; test: Anticlonogenic activity against human K562 cells assessed as reduction in average size of cell colonies at 0.05 to 10 nM measured after 10 days by MTT reagent based colony formation assay; format: functional; conditions: dose 0.05-10 nM, time 10.0 day; procedure, shortened: as §6
[34] = Drug metabolism in rat liver microsomes assessed as N-demethylated metabolite formation measured after 96 hrs by ESI-HRMS assay; format: ADME, Microsome; procedure, shortened: as §2
[35] = test system: K562; test: Induction of mitochondrial dysfunction in human K562 cells assessed as red aggregate formation at 1 nM measured after 48 hrs by JC-1 staining based flow cytometry (reference value: 98.3%); format: functional

SMILES: Cc1nc(N(C)c2ccc3c(c2)cc2n3CCOC2)c2ccccc2n1
IC50 [1]: 10.4 nM

SMILES: CCn1c(CO)cc2cc(N(C)c3cc(C)nc4ccccc34)ccc21
IC50 [1]: 21.6 nM

SMILES: C=C(c1cc(OC)c(OC)c(OC)c1)c1ccc2c(c1)cc1ccccn12
IC50 [1]: 213 nM

Drug metabolism [2]: Metabolite_Detected
IC50 [3]: 2900 nM
half-life [4]: 70 h
half-life [5]: 89 h
Drug metabolism [6]: Metabolite_Detected
Drug metabolism [7]: Metabolite_Detected
Drug metabolism [8]: Metabolite_Detected
SMILES: C=C(c1cc(OC)c(OC)c(OC)c1)c1ccc2c(c1)cc(CO)n2CC
IC50 [1]: 0.52 nM

SMILES: C=C(c1ccc2c(c1)cc(CO)n2CC)c1cc(C)nc2ccccc12
IC50 [1]: 1.47 nM

SMILES: C=C(c1ccc(OC)c(O)c1)c1cc(OC)c(OC)c(OC)c1
IC50 [9]: 0.91 nM
Drug metabolism [2]: Metabolite_Detected
IC50 [10]: 1.98 nM
IC50 [11]: 4.26 nM
IC50 [12]: 5.13 nM
half-life [4]: 18 h
IC50 [13]: 52.7 nM
IC50 [14]: > 100 nM
half-life [5]: 30 h
Drug metabolism [6]: Metabolite_Detected
Drug metabolism [7]: Metabolite_Detected
Drug metabolism [8]: Metabolite_Detected
IC50 [1]: 0.64 nM
IC50 [15]: 3.01 nM

SMILES: C=C(c1cc(OC)c(OC)c(OC)c1)c1ccc2c(c1)cc1n2CCOC1
IC50 [1]: 23.5 nM

SMILES: C=C(c1ccc2c(c1)cc(CO)n2C)c1cc(C)nc2ccccc12
IC50 [1]: 1.25 nM

SMILES: Cc1nc(N(C)c2ccc3c(c2)cc2ccccn23)c2ccccc2n1
IC50 [1]: 6.87 nM

Drug metabolism [2]: Metabolite_Detected
IC50 [3]: 1900 nM
half-life [4]: 140 h
Drug metabolism [25]: Metabolite_Detected
half-life [5]: 145 h
Drug metabolism [8]: Metabolite_Detected
Drug metabolism [34]: Metabolite_Detected
SMILES: CCn1c(CO)cc2cc(N(C)c3nc(C)nc4ccccc34)ccc21
IC50 [9]: 0.08 nM
Activity [16]: Active
Activity [17]: 77.6%
IC50 [10]: 0.25 nM
IC50 [11]: 0.26 nM
Activity [18]: 75.8%
Activity [19]: 39.2%
Activity [20]: Active
IC50 [12]: 0.1 nM
Activity [21]: 68.1%
IC50 [22]: 0.51 nM
Activity [23]: 31.2%
Activity [24]: Active
Activity [26]: Active
IC50 [13]: 0.7 nM
Activity [27]: 21.3%
Activity [28]: 23.1%
Activity [29]: 22.3%
Activity [30]: 60%
IC50 [14]: 0.84 nM
Activity [31]: Active
Activity [32]: Active
IC50 [1]: 0.08 nM
IC50 [15]: 0.09 nM
Activity [33]: Active
Activity [35]: 76.9%

SMILES: COCOCc1cc2cc(N(C)c3cc(C)nc4ccccc34)ccc2n1C
IC50 [1]: 44.3 nM

SMILES: C=C(c1ccc2c(c1)cc1n2CCOC1)c1cc(C)nc2ccccc12
IC50 [1]: 109 nM

SMILES: Cc1cc(N(C)c2ccc3c(c2)cc2n3CC=CC2)c2ccccc2n1
IC50 [1]: 5.2 nM

SMILES: COc1cc(N(C)c2ccc3c(c2)cc2n3CC=CC2)cc(OC)c1OC
IC50 [1]: 959 nM
